20 compounds from ChEMBL document CHEMBL1131093, “ATP-Citrate lyase as a target for hypolipidemic intervention. 2. Synthesis and evaluation of (3R,5S)-omega-substituted-3-carboxy-3, 5-dihydroxyalkanoic acids and their gamma-lactone prodrugs as inhibitors of the enzyme in vitro and in vivo” (J Med Chem, 1998) can be followed below.

Assay [1] deals with Rattus norvegicus. Kind of assay: % Reduction of plasma triglyceride in the rat was measured at dose 37.5 mg/kg/d. The class given is functional. The method, boiled down:
(§1)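 Male Sprague-Dawley rats were kept on a reverse 12 h light/12 h dark cycle with free access to RM1 powdered diet and water. Compound was given orally by gavage as two doses 24 h apart. Blood was drawn mid dark cycle, 4 h after the second dose, into EDTA. Plasma was separated at 1500g for 15 min. Triglyceride was measured enzymatically (GPO-PAP) and reported as % reduction from control.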

The subject of assay [2] is Rattus norvegicus. In words: % Reduction of plasma triglyceride in the rat was measured at dose 75 mg/kg/d. The class given is functional. The method in brief: as §1
Assay [3] addresses T1, ATP-citrate synthase (Homo sapiens, UniProt P53396).
T1 sequence (P53396 whole entry): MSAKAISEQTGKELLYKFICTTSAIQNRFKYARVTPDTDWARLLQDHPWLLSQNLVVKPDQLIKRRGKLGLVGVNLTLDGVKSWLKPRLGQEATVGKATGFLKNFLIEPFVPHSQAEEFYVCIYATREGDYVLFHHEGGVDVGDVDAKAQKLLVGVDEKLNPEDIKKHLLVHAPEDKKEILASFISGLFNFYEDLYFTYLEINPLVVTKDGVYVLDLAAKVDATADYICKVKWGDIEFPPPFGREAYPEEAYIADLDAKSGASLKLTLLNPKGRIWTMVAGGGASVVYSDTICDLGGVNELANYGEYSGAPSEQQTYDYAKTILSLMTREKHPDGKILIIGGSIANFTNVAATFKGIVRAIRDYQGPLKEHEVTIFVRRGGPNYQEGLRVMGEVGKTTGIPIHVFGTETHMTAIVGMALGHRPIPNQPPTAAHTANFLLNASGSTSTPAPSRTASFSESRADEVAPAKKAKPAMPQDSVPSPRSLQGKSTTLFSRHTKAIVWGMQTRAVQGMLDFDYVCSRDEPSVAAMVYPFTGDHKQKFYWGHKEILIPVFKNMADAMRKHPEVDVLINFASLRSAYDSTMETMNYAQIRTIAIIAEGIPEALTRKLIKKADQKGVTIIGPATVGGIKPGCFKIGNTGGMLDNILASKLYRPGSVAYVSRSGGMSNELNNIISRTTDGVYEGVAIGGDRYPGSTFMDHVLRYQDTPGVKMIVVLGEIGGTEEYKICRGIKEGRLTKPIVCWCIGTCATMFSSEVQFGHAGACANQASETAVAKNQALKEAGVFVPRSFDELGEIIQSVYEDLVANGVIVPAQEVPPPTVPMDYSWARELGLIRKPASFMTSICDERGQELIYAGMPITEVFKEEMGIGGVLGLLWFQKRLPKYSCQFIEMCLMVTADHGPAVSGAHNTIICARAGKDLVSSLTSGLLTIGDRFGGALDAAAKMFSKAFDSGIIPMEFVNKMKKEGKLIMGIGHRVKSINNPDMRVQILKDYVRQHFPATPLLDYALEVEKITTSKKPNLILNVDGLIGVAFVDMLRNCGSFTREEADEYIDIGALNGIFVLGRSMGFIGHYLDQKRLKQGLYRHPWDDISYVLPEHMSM
In words: Inhibitory activity against human recombinant ATP-Citrate Lyase (ACL) enzyme. The method, boiled down:
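Human recombinant ATP-citrate lyase was used. Lactone intermediates were hydrolysed with aqueous NaOH to the hydroxy acid before being added to the enzyme buffer mix. Potency was reported as the reversible Ki.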

Assay [4] addresses T2, ATP-citrate synthase (Rattus norvegicus, UniProt P16638).
T2 sequence (P16638 whole entry): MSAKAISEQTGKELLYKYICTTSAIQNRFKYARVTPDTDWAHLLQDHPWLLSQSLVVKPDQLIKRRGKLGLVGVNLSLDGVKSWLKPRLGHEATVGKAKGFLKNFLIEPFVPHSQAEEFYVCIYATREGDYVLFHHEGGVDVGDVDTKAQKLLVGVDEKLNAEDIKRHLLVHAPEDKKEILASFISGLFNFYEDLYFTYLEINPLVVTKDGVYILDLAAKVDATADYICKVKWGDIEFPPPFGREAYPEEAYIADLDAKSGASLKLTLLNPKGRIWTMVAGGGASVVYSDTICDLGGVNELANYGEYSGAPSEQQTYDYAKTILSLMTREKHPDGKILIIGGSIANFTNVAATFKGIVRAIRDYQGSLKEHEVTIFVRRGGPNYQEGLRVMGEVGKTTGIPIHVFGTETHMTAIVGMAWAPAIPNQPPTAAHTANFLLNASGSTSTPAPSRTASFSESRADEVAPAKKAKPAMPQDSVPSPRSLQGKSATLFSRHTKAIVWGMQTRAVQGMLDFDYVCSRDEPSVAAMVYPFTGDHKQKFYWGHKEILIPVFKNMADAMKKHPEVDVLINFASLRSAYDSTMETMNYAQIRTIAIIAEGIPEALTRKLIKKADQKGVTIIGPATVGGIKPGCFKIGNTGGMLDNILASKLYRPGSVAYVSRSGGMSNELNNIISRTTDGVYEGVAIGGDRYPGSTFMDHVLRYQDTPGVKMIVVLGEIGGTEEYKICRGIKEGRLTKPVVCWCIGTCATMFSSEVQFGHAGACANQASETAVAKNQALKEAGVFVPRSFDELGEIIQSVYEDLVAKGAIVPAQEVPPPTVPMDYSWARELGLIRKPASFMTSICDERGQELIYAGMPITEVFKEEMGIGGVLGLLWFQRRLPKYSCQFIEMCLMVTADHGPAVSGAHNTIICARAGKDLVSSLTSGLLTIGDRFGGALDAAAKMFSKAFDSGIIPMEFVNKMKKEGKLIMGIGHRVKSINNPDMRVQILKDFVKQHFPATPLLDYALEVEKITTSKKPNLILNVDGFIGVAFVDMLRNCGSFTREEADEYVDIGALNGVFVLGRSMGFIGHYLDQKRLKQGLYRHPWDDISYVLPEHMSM
In words: Inhibitory activity was tested against ATP-Citrate Lyase (ACL) enzyme in rat.

Assay [5] addresses T3, ATP-citrate synthase (Homo sapiens) (UniProt P53396).
T3 sequence (whole entry): T1 sequence (P53396 whole entry)
Kind of assay: Inhibitory activity was tested against human recombinant ATP-Citrate Lyase (ACL) enzyme at 100 uM.

In assay [6] the target is T2, ATP-citrate synthase. In words: Inhibitory activity was tested against rat ATP-Citrate Lyase (ACL) enzyme.

Molecules are shown by their SMILES.

For `O=C(O)C[C@@]1(O)C[C@@H](CCCCCC2c3ccccc3-c3cc(Cl)ccc32)OC1=O` (some centres not stated), the Reduction in assay [1] was 5%; in assay [2], 16%.

For orientation: Ki means a dissociation constant, usually derived from enzyme kinetics or from competition with a known ligand. `O=C(O)C[C@@](O)(C[C@H](O)CCCCCCc1ccc(Cl)cc1-c1ccc(F)cc1)C(=O)O`: the Ki in assay [3] stood at 2.7 µM. On to `O=C(O)C[C@@](O)(CCCCCCCCc1ccc(Cl)cc1Cl)C(=O)O`, for which, in assay [4], the Ki is 2.9 µM. Take `COc1ccc(-c2cc(Cl)ccc2CCCCCC[C@@H](O)C[C@](O)(CC(=O)O)C(=O)O)cc1`: the Ki in assay [3] is 5.1 µM. Still for that read-out and setting: as for `COc1cc(Cl)ccc1CCCCCC[C@@H](O)C[C@](O)(CC(=O)O)C(=O)O`, the figure is 19 µM; as for `O=C(O)C[C@@](O)(C[C@H](O)CCCCCCc1ccc(Cl)cc1-n1cccc1)C(=O)O`, 3.9 µM.

Turning to `O=C(O)C[C@@](O)(C[C@H](O)CCCCCn1c2ccccc2c2cc(Cl)ccc21)C(=O)O`, the Ki in assay [3] stood at 0.71 µM. Broadly, the inhibition is the share of the control response that was lost under treatment. For the compound `O=C(O)C[C@@](O)(C[C@H](O)CCCCCCc1ccc(Cl)cc1O)C(=O)O`, in assay [5], the inhibition stood at 24%. Turning to `O=C(O)C[C@@](O)(C[C@H](O)CCCCCC1c2ccccc2-c2cc(Cl)ccc21)C(=O)O` (some centres not stated), in assay [3], the Ki was found to be 0.22 µM. As for `O=C(O)C[C@@](O)(C[C@H](O)CCCCCCc1ccc(Cl)cc1Cl)C(=O)O` (stereo in doubt; (-)-45), the Ki in assay [6] is 0.7 µM; in assay [3], 0.77 µM.

Regarding `O=C(O)C[C@@](O)(C[C@H](O)CCCCCCc1ccc(Cl)cc1-c1ccc(Cl)cc1Cl)C(=O)O`, the Ki in assay [3] came out at 21 µM. Same read-out and setting: as for `O=C(O)C[C@@](O)(C[C@H](O)CCCCCCc1ccc(Cl)cc1-c1ccccc1)C(=O)O`, the figure is 0.75 µM; as for `O=C(O)C[C@@](O)(C[C@H](O)CCCCCCn1ccc2cc(Cl)ccc21)C(=O)O`, 3.2 µM. For the compound `Cc1cn(CCCCC[C@@H](O)C[C@](O)(CC(=O)O)C(=O)O)c2ccc(Cl)cc12`, the Ki in assay [3] is 9.5 µM. On the same count and under the same terms, the figure for `O=C(O)C[C@@](O)(C[C@H](O)CCCCCCc1ccc(Cl)cc1-c1ccc(Cl)cc1)C(=O)O` is 5 µM; for `O=C(O)C[C@@](O)(C[C@H](O)CCCCCn1cc(Cc2ccccc2)c2cc(Cl)ccc21)C(=O)O` it is 2.9 µM; for `Cc1cn(-c2cc(Cl)ccc2CCCCCC[C@@H](O)C[C@](O)(CC(=O)O)C(=O)O)cc1C` (stereo in doubt; 58) it is 0.3 µM. As for `O=C(O)C[C@@](O)(CC(=O)CCCCCCc1ccc(Cl)cc1Cl)C(=O)O`, the Ki in assay [6] amounted to 1.2 µM.

In the case of `Cc1cc2cc(Cl)ccc2n1CCCCC[C@@H](O)C[C@](O)(CC(=O)O)C(=O)O`, in assay [3], the Ki came out at 13 µM. The same measure, in the same setting: the figure for `Cc1cn(-c2cc(Cl)ccc2CCCCCC[C@@H](O)C[C@](O)(CC(=O)O)C(=O)O)cc1C` (stereo in doubt; (+)-58) is 0.58 µM.
